Source: PubChem BioAssay
MC4R barr agon: MC4R agonists recruiting beta-arrestin, primary screen, cell-based, luminescence, agonist arm of biased-ligand search. activation, % at 8.9 µM. U2OS MC4R beta-arrestin complementation; percent of melanotan II response, DMSO zero. AID 540308, 2011. actives 0.98% (n = 360,000). Melanocortin receptor 4 (Homo sapiens), P32245;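 active = activation above a per-plate cutoff, the mean activation of sample wells on that plate plus 3 SD, cut at about 8% in these data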
Beta apoptosis: inhibitors of cytokine-induced beta cell apoptosis, primary screen, luminescence | INS-1E cytokine-induced death, ATP luminescence, 48 h; percent of positive-control rescue, neutral wells zero | protection from apoptosis, % (no concentration beside the values) | actives 0.8% (n = 300,000);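 active = Every replicate reaches about 75%, or at least half do and their mean reaches it too, limit read from the data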;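 note: 0% = cytokine-treated negative control wells and 100% = positive control rescue; higher means more ATP so stronger rescue from cytokine killing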
TMEM16A act: TMEM16A chloride channel activators or potentiators, primary screen, cell-based, HTS | Anoctamin-1 (Mus musculus), Q8BHY3 | HEK293 TMEM16A/YFP-H148Q/I152L, iodide quench fluorescence; hits give low values | B-score at 10 µM | actives 0.3% (n = 340,000);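 active = fluorescence-ratio B-score plate-corrected deviation score at least 3 library SD below zero, with starting fluorescence score within 5 deviations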;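 note: channel opened by trigger with iodide after compound preincubation; score built on the fluorescence ratio of max minus min over baseline; more negative score means more quench and so TMEM16A activation or potentiation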
Target sequence (Q8BHY3 whole entry, looked up): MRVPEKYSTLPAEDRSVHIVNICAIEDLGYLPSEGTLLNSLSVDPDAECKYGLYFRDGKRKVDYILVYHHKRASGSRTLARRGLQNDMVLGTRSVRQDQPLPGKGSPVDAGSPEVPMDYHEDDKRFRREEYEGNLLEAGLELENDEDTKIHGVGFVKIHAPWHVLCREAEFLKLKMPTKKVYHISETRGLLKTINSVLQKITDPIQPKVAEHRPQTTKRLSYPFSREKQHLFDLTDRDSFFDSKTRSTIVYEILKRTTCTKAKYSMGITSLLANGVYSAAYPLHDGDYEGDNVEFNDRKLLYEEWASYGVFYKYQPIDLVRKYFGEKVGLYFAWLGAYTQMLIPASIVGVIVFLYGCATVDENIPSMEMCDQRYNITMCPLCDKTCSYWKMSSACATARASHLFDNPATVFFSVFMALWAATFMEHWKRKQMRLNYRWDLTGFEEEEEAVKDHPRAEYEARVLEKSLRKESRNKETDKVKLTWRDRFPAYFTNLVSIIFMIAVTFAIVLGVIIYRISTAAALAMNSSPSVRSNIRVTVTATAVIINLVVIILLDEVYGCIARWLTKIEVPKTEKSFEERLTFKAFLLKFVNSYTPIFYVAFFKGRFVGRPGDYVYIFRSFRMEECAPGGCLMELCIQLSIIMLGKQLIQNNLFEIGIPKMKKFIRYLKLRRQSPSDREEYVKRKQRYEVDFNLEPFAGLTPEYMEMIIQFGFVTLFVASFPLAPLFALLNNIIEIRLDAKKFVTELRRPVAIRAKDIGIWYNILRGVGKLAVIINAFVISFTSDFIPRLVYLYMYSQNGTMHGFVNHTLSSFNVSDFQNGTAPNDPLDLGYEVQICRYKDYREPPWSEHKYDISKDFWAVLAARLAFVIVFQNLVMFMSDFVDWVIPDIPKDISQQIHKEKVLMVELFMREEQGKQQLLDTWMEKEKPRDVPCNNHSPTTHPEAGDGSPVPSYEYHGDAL
CSC inhib: cancer stem cell viability inhibitors, primary screen, luminescence; actives 1.1% (n = 300,000); inhibition, % at 7.5 µM; cancer stem cell-like cells viability; AID 2717, 2010; in the data active = inhibition above about 75%; tested in HMLE shEcad cells
MC4R antagonist: MC4R antagonists of cAMP signaling, primary screen, cell-based, TR-FRET, antagonist arm of biased-ligand search; inhibition, % at 6.5 µM; MC4R-expressing cells, MTII-stimulated cAMP, LANCE TR-FRET; AID 540295, 2011; Melanocortin receptor 4 (Homo sapiens), P32245; actives 0.48% (n = 360,000);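 active = inhibition above its plate's cutoff, the mean of tested wells on that plate plus 3 SD, cut at about 29% in these data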;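 note: 0% = Melanotan II alone and 100% = Melanotan II plus saturating MCL0020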
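Assay system: U2OS-MC4R stable cell line; Also added: Melanotan II; Technique: Eu-cAMP/anti-cAMP TR-FRET, emission 671 nm; Times: 30-min compound, 1-h challenge, 1-h detection, room temperature.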
TMEM16A inh: TMEM16A chloride channel inhibitors, primary screen, cell-based, HTS; Anoctamin-1 (Mus musculus), Q8BHY3; HEK293 TMEM16A/YFP iodide influx fluorescence, ionomycin; normalized B-score (activity score, 25-100; higher = stronger inhibition) at 10 µM; actives 1.2% (n = 310,000); AID 588511, 2011;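 active = ratio plate-corrected score three or more library SD toward inhibition, starting fluorescence score within five deviations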;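 note: score derived from kinetic fluorescence span divided by baseline fluorescence per well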
* marks the source's active call; other numbers are inactive results. A selection: hits, their analogues and other compounds. The true share with any hit is near 3.8%.

Results for Cc1ccc(-c2noc(CN(C(=O)c3cccc(Br)c3)C(C)C)n2)cc1 ?
MC4R barr agon: 3; Beta apoptosis: 0; TMEM16A act: inactive; CSC inhib: 47; MC4R antagonist: -4; TMEM16A inh: inactive

What do the screens show for `CCCCNc1c(-c2cccc(SC3CCCCC3)c2)nc2ccc(Cl)cn12`?
MC4R barr agon: 1; TMEM16A act: inactive; CSC inhib: 4; MC4R antagonist: 5; TMEM16A inh: inactive

Results for CC(C)c1ccc(/C=C2\SC(=O)N(CC(=O)NC3C=CS(=O)(=O)C3)C2=O)cc1 (stereo unspecified) ?
MC4R barr agon: -3; Beta apoptosis: 8; TMEM16A act: inactive; CSC inhib: -5; MC4R antagonist: 3; TMEM16A inh: inactive

What do the screens show for `Clc1ccc2[nH]c3c(c2c1)CNCC3`?
MC4R barr agon: 2; TMEM16A act: inactive; MC4R antagonist: 2; TMEM16A inh: inactive

Results for CC(=O)Nc1ccc(NC(=O)COc2cccc3ccccc23)cc1 ?
MC4R barr agon: -1; MC4R antagonist: 9

Results for COc1cc(CCCN2C(=S)NC[C@@H]2CC2CCCCC2)cc(OC)c1OC ?
MC4R barr agon: 0; Beta apoptosis: -6; TMEM16A act: inactive; CSC inhib: 2; MC4R antagonist: 5; TMEM16A inh: inactive

What do the screens show for `C=CCn1c(NS(=O)(=O)c2ccccc2)c(S(=O)(=O)c2ccc(C)cc2)c2nc3ccccc3nc21`?
MC4R barr agon: -1; Beta apoptosis: -1; TMEM16A act: inactive; CSC inhib: 9; MC4R antagonist: 5; TMEM16A inh: inactive

Results for O=C(Cc1cc2ccccc2o1)NCc1ccc(F)cc1 ?
MC4R barr agon: 0; TMEM16A act: inactive; MC4R antagonist: -9; TMEM16A inh: inactive

Results for O=C(CCCOc1ccccc1)Nc1ccc(Br)cc1 ?
MC4R barr agon: 8.6*; Beta apoptosis: -4; TMEM16A act: inactive; CSC inhib: -5; MC4R antagonist: 6; TMEM16A inh: inactive

What do the screens show for `O=C(NNc1ccc(-c2csnn2)cc1)c1cc(Cl)cc(Cl)c1`?
MC4R barr agon: 0; Beta apoptosis: 1; TMEM16A act: inactive; CSC inhib: 87*; MC4R antagonist: -7; TMEM16A inh: inactive

How did CCc1ccc2oc(C(=O)NCC(c3ccc(OC)cc3)N3CCCCC3)c(C)c2c1 (stereo unspecified) do in these assays?
MC4R barr agon: -1; Beta apoptosis: 16; TMEM16A act: inactive; CSC inhib: 85*; MC4R antagonist: 7; TMEM16A inh: inactive

How did COc1ccc(-n2c(N)c(-c3nc4ccccc4n3C)sc2=S)cc1 do in these assays?
MC4R barr agon: 1; Beta apoptosis: -3; TMEM16A act: inactive; CSC inhib: -4; MC4R antagonist: 3; TMEM16A inh: inactive

How did O=C(Cn1c(=O)oc2ccccc21)Nc1ccc(S(=O)(=O)N2CCCCC2)cc1 do in these assays?
MC4R barr agon: 0; Beta apoptosis: 7; TMEM16A act: -6.5*; CSC inhib: 1; MC4R antagonist: 11; TMEM16A inh: inactive

Results for Cc1cccc(NC(=O)Cn2nnc(C(=O)NCc3cccs3)c2N)c1C ?
MC4R barr agon: 9.0*; Beta apoptosis: 0; TMEM16A act: inactive; CSC inhib: 1; MC4R antagonist: -6; TMEM16A inh: inactive
